Measured values from different studies.
Compare with care: the assays were run in different laboratories.
Medium: Caco-2

C[C@H]1O[C@@H](O[C@H]2[C@@H](O)C[C@H](O[C@H]3[C@@H](O)C[C@H](O[C@H]4CC[C@@]5(C)[C@H](CC[C@@H]6[C@@H]5C[C@@H](O)[C@]5(C)[C@@H](C7=CC(=O)OC7)CC[C@]65O)C4)O[C@@H]3C)O[C@@H]2C)C[C@H](O)[C@@H]1O  efflux ratio: 643
CC(C)NCC(O)COc1cccc2ccccc12 (stereo not drawn)  efflux ratio (10 µM; 2 h; pH 7.4): 0.47
Nc1nc2c(ncn2COCCO)c(=O)[nH]1  efflux ratio (10 µM; 2 h; pH 7.4): 9.42
CO[C@@H](C[C@H]1C(C)=CC[C@@H]2[C@]3(C)C[C@H](O[C@@H]4O[C@@H](C)[C@H](OC(=O)c5cccc(O)c5)[C@@H](O[C@@H]5O[C@H](CO)[C@@H](O)[C@H](O)[C@H]5NC(C)=O)[C@H]4O)[C@@H](O)C(C)(C)[C@H]3CC[C@]21C)[C@H](N)C(=O)O.O=C(O)C(F)(F)F  efflux ratio (5 µM; 1 h): 4.6
CNC(=C[N+](=O)[O-])NCCSCc1ccc(CN(C)C)o1  efflux ratio: 5
Cn1c(=O)c2c(nc(S)n2C)n(C)c1=O  efflux ratio (10 µM; 2 h): 3.3
CCOC(=O)[C@@]12C[C@@H]1[C@@H](n1ccc3c(NC)nc(C#Cc4ccc(Cl)s4)nc31)[C@H](O)[C@@H]2O  efflux ratio (10 µM; 2 h; pH 7.4): 15.6
C[C@H]1O[C@@H](O[C@H]2[C@@H](O)C[C@H](O[C@H]3[C@@H](O)C[C@H](O[C@H]4CC[C@@]5(C)[C@H](CC[C@@H]6[C@@H]5C[C@@H](O)[C@]5(C)[C@@H](C7=CC(=O)OC7)CC[C@]65O)C4)O[C@@H]3C)O[C@@H]2C)C[C@H](O)[C@@H]1O  efflux ratio (10 µM; 2 h; pH 7.4): 87.9
CC(C)NCC(O)COc1cccc2ccccc12 (stereo not drawn)  efflux ratio (5 µM; 1 h): 0.8
